Assay results taken from paper PMC2859091 (Journal of natural products, 2010).

Legend:
[1] = tested on: DLD-1 human colorectal adenocarcinoma; assay: Cytotoxicity; format: cell-based
Outline: (§1)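 Test compound assessed for effect on proliferation of human PANC-1 pancreatic carcinoma and DLD-1 colorectal adenocarcinoma cells, both lines obtained from ATCC. The procedure follows a previously described protocol. Each sample was assayed at least three times to derive the final value.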

[2] = tested on: Pseudomonas aeruginosa (ATCC 27853); assay: Antimicrobial assay, P. aeruginosa; format: cell-based; details: at the concentrations tested
[3] = tested on: PANC-1 pancreatic carcinoma; assay: Cytotoxicity; format: cell-based, human
Outline: as §1

[4] = tested on: Candida albicans (ATCC 44506); assay: Antimicrobial assay, C. albicans; format: cell-based; details: at the concentrations tested
[5] = tested on: NCI/ADR-Res (multi drug resistant ovarian cancer cell line); assay: Cytotoxicity; format: cell-based, human; details: at a concentration of 5.2 µM
MCL-1 binding to Bak = MCL-1 binding to Bak (Homo sapiens, UniProt Q07820); assay: MCL-1 assay
Chain of MCL-1 binding to Bak (Q07820 whole entry): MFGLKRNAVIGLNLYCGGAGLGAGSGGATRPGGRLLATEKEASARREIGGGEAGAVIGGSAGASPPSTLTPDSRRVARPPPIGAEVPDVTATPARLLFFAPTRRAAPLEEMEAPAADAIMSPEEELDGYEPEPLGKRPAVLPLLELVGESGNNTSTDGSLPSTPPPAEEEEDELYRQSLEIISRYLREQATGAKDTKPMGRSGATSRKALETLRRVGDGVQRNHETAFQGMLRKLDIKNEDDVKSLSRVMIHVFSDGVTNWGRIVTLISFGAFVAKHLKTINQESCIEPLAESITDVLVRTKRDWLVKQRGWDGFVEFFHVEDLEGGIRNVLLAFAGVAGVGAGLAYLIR

Structure (SMILES) | inhibitory activity against DLD-1 ([1]; at a concentration of 6.4 µM) | activity against Pseudomonas aeruginosa [2] | inhibitory activity against PANC-1 ([3]; at a concentration of 6.4 µM) | activity against Candida albicans [4] | inhibitory activity against DLD-1 ([1]; at a concentration of 5.2 µM) | inhibitory activity against NCI/ADR-Res [5] | inhibition of MCL-1 binding to Bak (in words) (MCL-1 binding to Bak) | inhibitory activity against PANC-1 ([3]; at a concentration of 5.2 µM)
CCC[C@@H](O)Cc1c(Br)c(O)c2c(=O)c3c(O)cc(O)c4c5c(O)cc(O)c6c(=O)c7c(O)c(Br)c(C[C@H](C)O)c8c1c2c(c34)c(c65)c78 [Gymnochrome E, 1,6,8,10,11,13-hexahydroxy-2,5-dibromo-3-(2-hydroxypropyl)-4-(2-hydroxypentyl)-phenanthroperylene-7,14-quinone] | did not show significant inhibitory activity | did not show activity | did not show significant inhibitory activity | did not show activity |  |  |  | 
CCC[C@@H](O)Cc1c(Br)c(O)c2c(=O)c3c(O)c(Br)c(O)c4c5c(O)c(Br)c(O)c6c(=O)c7c(O)c(Br)c(C[C@H](O)CCC)c8c1c2c(c34)c(c65)c78 [Gymnochrome F, 1,6,8,10,11,13-hexahydroxy-2,5,9,12-tetrabromo-3,4-(2-hydroxypentyl)-phenanthroperylene-7,14-quinone] |  | did not show activity |  | did not show activity | did not show significant inhibitory activity | did not show significant inhibitory activity | moderate inhibitor | did not show significant inhibitory activity
